Assay results from ChEMBL document CHEMBL1641433, “Replacement of the double bond of antitubulin chalcones with triazoles and tetrazoles: Synthesis and biological evaluation” (Bioorg Med Chem Lett, 2011).
One block for each compound: values may come before it. Active and inactive are the calls of the source. No cut-off for these calls is given here.

Columns and labels:
[1] = test system: SH-SY5Y; experiment: Cell cycle arrest in human SH-SY5Y cells assessed as accumulation at G2/M phase at 2 times IC50 concentration after 16 hrs by FACS analysis (reference value: 15 +/- 4.8%); format: functional
[2] = test system: SH-SY5Y; experiment: Cytotoxicity against human SH-SY5Y cells assessed as cell viability at 10 uM after 48 hrs by MTT assay relative to control; format: functional; settings: for viability at 10 µM: read-out: Activity
Procedure, shortened: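 Single-concentration screen: SH-SY5Y cells given 10 µM compound for 48 h. Viability read by MTT and expressed as % of untreated control. Mean ± SEM of three replicates.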

[3] = test system: SH-SY5Y; experiment: Cell cycle arrest in human SH-SY5Y cells assessed as accumulation at S phase at 2 times IC50 concentration after 16 hrs by FACS analysis (reference value: 36 +/- 4%); format: functional
[4] = test system: SH-SY5Y; experiment: Cell cycle arrest in human SH-SY5Y cells assessed as accumulation at G0/G1 phase at 2 times IC50 concentration after 16 hrs by FACS analysis (reference value: 49 +/- 5.5%); format: functional
[5] = test system: SH-SY5Y; experiment: Cytotoxicity against human SH-SY5Y cells after 48 hrs by MTT assay; format: functional, cell-based
Procedure, shortened: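 SH-SY5Y neuroblastoma cells treated 48 h across a dose range. Viability/proliferation read by MTT. IC50 taken from dose–response curves, mean ± SEM of at least eight determinations from two separate experiments.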

[6] = Inhibition of tubulin polymerization

Structure (SMILES): COc1ccc(-n2nnnc2C(=O)c2cc(OC)c(OC)c(OC)c2)cc1O
Activity [1]: 29% | viability at 10 µM [2]: 51.6% | Activity [3]: 30% | Activity [4]: 41%

Structure (SMILES): COc1ccc(-n2cc(C(=O)c3cc(OC)c(OC)c(OC)c3)nn2)cc1[N+](=O)[O-]
Activity [2]: inactive

Structure (SMILES): COc1cc(-n2cc(C(=O)c3cc(OC)c(OC)c(OC)c3)nn2)ccc1O
Activity [2]: inactive

Structure (SMILES): COc1cc(C(=O)c2cn(-c3ccc4c(c3)OCO4)nn2)cc(OC)c1OC
Activity [2]: inactive

Structure (SMILES): COc1ccc(-n2cc(C(=O)c3cc(OC)c(OC)c(OC)c3)nn2)cc1OC
Activity [2]: inactive

Structure (SMILES): COc1cc(OC)cc(-n2cc(C(=O)c3cc(OC)c(OC)c(OC)c3)nn2)c1
Activity [2]: inactive

Structure (SMILES): COc1ccc(-n2cc(C(=O)c3cc(OC)c(OC)c(OC)c3)nn2)c(OC)c1
Activity [2]: inactive

Structure (SMILES): COc1ccc(-n2cc(C(=O)c3cc(OC)c(OC)c(OC)c3)nn2)cc1F
Activity [2]: inactive

Structure (SMILES): COc1cc(C(=O)c2cn(-c3ccc4ccccc4c3)nn2)cc(OC)c1OC
Activity [2]: inactive

Structure (SMILES): COc1ccc(-c2[nH]nnc2C(=O)c2cc(OC)c(OC)c(OC)c2)cc1
viability at 10 µM [2]: > 70%

Structure (SMILES): COc1cc(C(=O)c2cn(-c3ccc(OC(F)(F)F)cc3)nn2)cc(OC)c1OC
Activity [2]: inactive

Structure (SMILES): COc1ccc(C(=O)C#Cc2cc(OC)c(OC)c(OC)c2)cc1
Activity [1]: 8% | viability at 10 µM [2]: 20.4% | Activity [3]: 18% | Activity [4]: 76%

Structure (SMILES): COc1cc(C(=O)c2cn(-c3cnc4ccccc4c3)nn2)cc(OC)c1OC
Activity [2]: inactive

Structure (SMILES): COc1cccc(-n2cc(C(=O)c3cc(OC)c(OC)c(OC)c3)nn2)c1
Activity [2]: inactive

IC50 [6]: 1000 nM
Structure (SMILES): COc1ccc(/C=C/C(=O)c2cc(OC)c(OC)c(OC)c2)cc1O
IC50 [5]: 50 nM | Activity [1]: 30% | viability at 10 µM [2]: 17% | Activity [3]: 48% | Activity [4]: 23%

Structure (SMILES): COc1cc(C(=O)c2cn(-c3cccc4ccccc34)nn2)cc(OC)c1OC
Activity [2]: inactive

Structure (SMILES): COc1ccc(C(=O)c2nn[nH]c2-c2cc(OC)c(OC)c(OC)c2)cc1
viability at 10 µM [2]: > 70%

Structure (SMILES): COc1ccccc1-n1cc(C(=O)c2cc(OC)c(OC)c(OC)c2)nn1
Activity [2]: inactive

Structure (SMILES): COc1cc(C(=O)c2cn(-c3cc(OC)c(OC)c(OC)c3)nn2)cc(OC)c1OC
Activity [2]: inactive

IC50 [6]: 1800 nM
Structure (SMILES): COc1ccc(/C=C(\C)C(=O)c2cc(OC)c(OC)c(OC)c2)cc1O
IC50 [5]: 0.21 nM

Structure (SMILES): COc1ccc(-n2cc(C(=O)c3cc(OC)c(OC)c(OC)c3)nn2)cc1O
Activity [2]: inactive

Structure (SMILES): COc1cc(OC(F)(F)F)cc(-n2cc(C(=O)c3cc(OC)c(OC)c(OC)c3)nn2)c1
Activity [2]: inactive

Structure (SMILES): COc1cccc(-n2cc(C(=O)c3cc(OC)c(OC)c(OC)c3)nn2)c1O
Activity [2]: inactive

Structure (SMILES): COc1ccc(C#CC(=O)c2cc(OC)c(OC)c(OC)c2)cc1
Activity [1]: 6% | viability at 10 µM [2]: 27.7% | Activity [3]: 16% | Activity [4]: 79%

Structure (SMILES): COc1ccc(-n2cc(C(=O)c3cc(OC)c(OC)c(OC)c3)nn2)cc1
Activity [2]: inactive
